These results are taken from article PMC9975633 (Chinese Herbal Medicines, 2022).

As a reminder, the pKa is the pH at which an ionisable group is half protonated. The Papp A→B is the apparent permeability from the apical to the basolateral side of a cell layer. A high value points to ready permeation. As a reminder, the Papp B→A is how fast a substance crosses the layer from the basolateral side. One may read the efflux ratio as the permeability from basolateral to apical divided by that in the opposite direction, in the common usage.

For series [1] the following is noted: ref Wang, Yang, & Song, 2001; cited from earlier work.
In another series the target is P-gp (Homo sapiens, UniProt P08183). Briefly: Effect of verapamil. The note with it: 0.1 mg/mL SKE + 100 μmol/L verapamil; Caco-2; Fig. 4. In kind it is in vitro ADME. A digest of the protocol:
(§1)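 Caco-2 cells were seeded at 1×10^5/cm² on 0.4 µm inserts and grown about 20 d in DMEM with 10% FBS, then used once TEER exceeded 500 Ω·cm². After a 15 min HBSS equilibration, 0.1 mg/mL extract plus 100 µmol/L inhibitor was dosed AP or BL at 37 °C with 50 r/min shaking. Receiver was sampled with replacement and four anthraquinones were quantified by HPLC. Papp came from the slope, ER = Papp(B-A)/Papp(A-B), n=3.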

The next series relates to MRP. Briefly: Effect of MK-571. The settings on record: 0.1 mg/mL SKE + 100 μmol/L MK-571; Caco-2; Fig. 4. Format: in vitro ADME, human. An outline of the steps: as §1
A further series deals with Caco-2 cell monolayer. Briefly: Bidirectional transport of SKE and RAI in Caco-2 cell monolayer model. Format: in vitro ADME, human. The settings on record: Caco-2; for Cumulative transport mass (AP-BL): in SKE 0.025, 0.05, 0.1 mg/mL over time, Fig. 3. (In general: Caco-2 cells form a polarised layer with tight junctions and transporters.)
Test in series [2]: as above
Format: in vitro ADME, human. The note with it: human; for Papp A→B at 0.05 mg/mL / Papp A→B at 0.1 mg/mL / Papp A→B at 0.025 mg/mL: Caco-2, Papp(A-B), Caco-2, AP-BL; for Papp A→B at 0.05 mg/mL / Papp A→B at 0.1 mg/mL / Papp A→B at 0.025 mg/mL / Papp B→A at 0.05 mg/mL / Papp B→A at 0.1 mg/mL / Papp B→A at 0.025 mg/mL: mean ± SD, n = 3; for Papp B→A at 0.05 mg/mL / Papp B→A at 0.1 mg/mL / Papp B→A at 0.025 mg/mL: Caco-2, Papp(B-A), Caco-2, BL-AP; for efflux ratio at 0.05 mg/mL / efflux ratio at 0.1 mg/mL / efflux ratio at 0.025 mg/mL: Caco-2, ER, ER=Papp(B-A)/Papp(A-B).

Series [3] deals with rat different intestinal segments. Briefly: In situ single-pass intestinal perfusion in rats. In kind it is in vivo, Sprague-Dawley rats. The note with it: same tested intestinal segment. An outline of the steps: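 Male Sprague-Dawley rats (250 ± 50 g) were fasted overnight, anesthetized, and ~10 cm duodenum, jejunum or colon segments were cannulated and flushed with 37 °C saline. Krebs-Ringer perfusate held 22.50 mg/mL extract or matched pure anthraquinones (DMSO <1.0%). Flow was 1 mL/min for 5 min, then 0.2 mL/min for 30 min equilibration. Outflow was collected every 15 min to 120 min and analysed by HPLC. Peff was calculated from gravimetrically corrected volumes and segment length/radius.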

The mark [4] stands for this setting: in RAI, contents as in 0.05 mg/mL SKE.
Where [5] appears, read: in RAI, contents as in 0.1 mg/mL SKE.

P-gp, sequence (P08183 whole entry): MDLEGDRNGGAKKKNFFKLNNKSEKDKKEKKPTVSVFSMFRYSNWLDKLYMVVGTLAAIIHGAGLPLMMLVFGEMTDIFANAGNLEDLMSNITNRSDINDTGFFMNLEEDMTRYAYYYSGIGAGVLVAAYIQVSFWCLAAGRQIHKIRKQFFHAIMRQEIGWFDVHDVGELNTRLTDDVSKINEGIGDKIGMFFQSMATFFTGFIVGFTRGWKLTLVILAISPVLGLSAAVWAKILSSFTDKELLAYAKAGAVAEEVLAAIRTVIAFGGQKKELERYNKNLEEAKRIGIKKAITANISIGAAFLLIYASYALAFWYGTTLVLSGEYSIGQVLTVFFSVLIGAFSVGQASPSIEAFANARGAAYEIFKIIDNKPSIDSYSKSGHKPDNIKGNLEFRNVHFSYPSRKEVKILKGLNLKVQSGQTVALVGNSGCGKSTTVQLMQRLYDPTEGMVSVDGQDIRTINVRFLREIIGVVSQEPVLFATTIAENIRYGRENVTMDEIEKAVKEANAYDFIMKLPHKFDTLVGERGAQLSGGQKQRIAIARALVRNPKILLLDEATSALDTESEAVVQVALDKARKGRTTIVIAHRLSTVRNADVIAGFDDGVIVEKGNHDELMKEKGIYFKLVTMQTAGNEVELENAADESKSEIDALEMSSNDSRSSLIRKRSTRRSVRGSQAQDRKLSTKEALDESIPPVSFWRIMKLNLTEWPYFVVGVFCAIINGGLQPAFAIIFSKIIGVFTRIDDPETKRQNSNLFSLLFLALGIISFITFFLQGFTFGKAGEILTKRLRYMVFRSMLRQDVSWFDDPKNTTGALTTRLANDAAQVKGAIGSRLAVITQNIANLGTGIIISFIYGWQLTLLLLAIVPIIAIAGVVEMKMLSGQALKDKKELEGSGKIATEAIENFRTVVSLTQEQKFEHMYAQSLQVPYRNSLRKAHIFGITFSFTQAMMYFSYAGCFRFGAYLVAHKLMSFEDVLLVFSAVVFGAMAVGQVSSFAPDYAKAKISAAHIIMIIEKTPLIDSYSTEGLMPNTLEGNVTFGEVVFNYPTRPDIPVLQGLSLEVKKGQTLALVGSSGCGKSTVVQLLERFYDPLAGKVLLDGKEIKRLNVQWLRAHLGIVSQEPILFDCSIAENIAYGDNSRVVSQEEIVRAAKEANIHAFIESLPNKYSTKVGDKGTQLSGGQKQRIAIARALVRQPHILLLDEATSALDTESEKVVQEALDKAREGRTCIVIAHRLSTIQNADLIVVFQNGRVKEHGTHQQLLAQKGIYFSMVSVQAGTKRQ

Regarding `O=C1c2cccc(O)c2C(=O)c2c(O)cc(CO)cc21` [Aloe-emodin, aloe-emodin], the pKa in series [1] was 8.64. Further, the “ER after addition of verapamil, compared with SKE group” value on P-gp is reported as “reduced the most”. Also, the “ER after addition of MK571, compared with SKE group” value with MRP is listed as “decreased”. The “Cumulative transport mass (AP-BL)” value with Caco-2 cell monolayer was “time- and concentration-dependent”. In series [2] (setting [4]), the Papp A→B at 0.05 mg/mL came to 15.1 ± 1.54 ×10⁻⁶ cm/s and the Papp B→A at 0.05 mg/mL is 16.1 ± 1.83 ×10⁻⁶ cm/s. Moreover, in series [2] (setting [5]), the apical-to-basolateral permeability (Papp A→B) at 0.1 mg/mL came to 14.3 ± 1.06 ×10⁻⁶ cm/s and the Papp B→A at 0.1 mg/mL came out at 17.3 ± 0.79 ×10⁻⁶ cm/s. In addition, in series [2] (in SKE), the Papp A→B at 0.025 mg/mL is 19.6 ± 2.04 ×10⁻⁶ cm/s and the Papp B→A at 0.025 mg/mL turned out to be 24 ± 0.59 ×10⁻⁶ cm/s. In series [2] (in SKE, 0.05 mg/mL), this compound yielded an apparent permeability from apical to basolateral (Papp A→B) at 0.05 mg/mL of 19.4 ± 1.47 ×10⁻⁶ cm/s and a Papp B→A at 0.05 mg/mL of 23.4 ± 1.56 ×10⁻⁶ cm/s. For the same compound, in series [2] (in SKE, 0.1 mg/mL), the Papp A→B at 0.1 mg/mL amounted to 17.6 ± 0.74 ×10⁻⁶ cm/s and the Papp B→A at 0.1 mg/mL worked out at 19.4 ± 1.65 ×10⁻⁶ cm/s. Besides, the “Peff in RAI compared with SKE” value in series [3] is “higher than those in SKE”.
On to `Cc1cc(O)c2c(c1)C(=O)c1cccc(O)c1C2=O` [Chrysophanol, chrysophanol], for which the pKa in series [1] is given as 8.58. Also, the “ER after addition of verapamil, compared with SKE group” value at P-gp is recorded as “decreased”. Besides, the “ER after addition of MK571, compared with SKE group” value with MRP is recorded as “reduced the most”. Also, the “Cumulative transport mass (AP-BL)” value with Caco-2 cell monolayer was “time- and concentration-dependent”. In series [2] (setting [4]), the efflux ratio at 0.05 mg/mL was determined as 1.75, the apparent permeability from apical to basolateral (Papp A→B) at 0.05 mg/mL is 8.99 ± 0.44 ×10⁻⁶ cm/s and the basolateral-to-apical permeability (Papp B→A) at 0.05 mg/mL is 15.7 ± 1.05 ×10⁻⁶ cm/s. In series [2] (setting [5]), the efflux ratio at 0.1 mg/mL turned out to be 1.66, the apparent permeability from apical to basolateral (Papp A→B) at 0.1 mg/mL was 7.97 ± 1.06 ×10⁻⁶ cm/s and the basolateral-to-apical permeability (Papp B→A) at 0.1 mg/mL worked out at 13.2 ± 0.67 ×10⁻⁶ cm/s. In addition, in series [2] (in SKE), the efflux ratio at 0.025 mg/mL is 2.22, the apparent permeability from apical to basolateral (Papp A→B) at 0.025 mg/mL turned out to be 6.23 ± 0.86 ×10⁻⁶ cm/s and the basolateral-to-apical permeability (Papp B→A) at 0.025 mg/mL stood at 13.8 ± 0.65 ×10⁻⁶ cm/s. In addition, in series [2] (in SKE, 0.05 mg/mL), the efflux ratio at 0.05 mg/mL worked out at 2.02, the Papp A→B at 0.05 mg/mL was determined as 6.87 ± 0.23 ×10⁻⁶ cm/s and the basolateral-to-apical permeability (Papp B→A) at 0.05 mg/mL was found to be 13.9 ± 0.86 ×10⁻⁶ cm/s. In series [2] (in SKE, 0.1 mg/mL), the efflux ratio at 0.1 mg/mL amounted to 1.61, the Papp A→B at 0.1 mg/mL was 6.63 ± 0.48 ×10⁻⁶ cm/s and the basolateral-to-apical permeability (Papp B→A) at 0.1 mg/mL is 10.7 ± 0.15 ×10⁻⁶ cm/s. Besides, the “Peff in RAI compared with SKE” value in series [3] is recorded as “higher than those in SKE”.
In the case of `Cc1cc(O)c2c(c1)C(=O)c1cc(O)cc(O)c1C2=O` [Emodin, emodin], the pKa in series [1] was 5.70. Further, the “ER after addition of verapamil, compared with SKE group” value on P-gp was “reduced the most”. The “ER after addition of MK571, compared with SKE group” value in the series with MRP is listed as “decreased”. Moreover, in the series with Caco-2 cell monolayer, the “Cumulative transport mass (AP-BL)” value was “time- and concentration-dependent”. Further, in series [2] (setting [4]), the efflux ratio at 0.05 mg/mL came out at 1.48, the Papp A→B at 0.05 mg/mL is 7.74 ± 0.61 ×10⁻⁶ cm/s and the Papp B→A at 0.05 mg/mL turned out to be 11.5 ± 0.27 ×10⁻⁶ cm/s. Moreover, in series [2] (setting [5]), the efflux ratio at 0.1 mg/mL was determined as 1.62, the Papp A→B at 0.1 mg/mL was 7.31 ± 0.97 ×10⁻⁶ cm/s and the Papp B→A at 0.1 mg/mL was determined as 11.8 ± 0.66 ×10⁻⁶ cm/s. In addition, in series [2] (in SKE), the efflux ratio at 0.025 mg/mL worked out at 1.6, the Papp A→B at 0.025 mg/mL is 7.4 ± 0.08 ×10⁻⁶ cm/s and the apparent permeability from basolateral to apical (Papp B→A) at 0.025 mg/mL amounted to 11.9 ± 1.11 ×10⁻⁶ cm/s. In series [2] (in SKE, 0.05 mg/mL), the efflux ratio at 0.05 mg/mL was 1.59, the apparent permeability from apical to basolateral (Papp A→B) at 0.05 mg/mL worked out at 6.65 ± 0.16 ×10⁻⁶ cm/s and the basolateral-to-apical permeability (Papp B→A) at 0.05 mg/mL came to 10.6 ± 0.31 ×10⁻⁶ cm/s. Besides, in series [2] (in SKE, 0.1 mg/mL), the efflux ratio at 0.1 mg/mL came to 1.46, the apparent permeability from apical to basolateral (Papp A→B) at 0.1 mg/mL was determined as 6.24 ± 0.29 ×10⁻⁶ cm/s and the basolateral-to-apical permeability (Papp B→A) at 0.1 mg/mL amounted to 9.13 ± 0.42 ×10⁻⁶ cm/s. The “Peff in RAI compared with SKE” value in series [3] was “higher than those in SKE”.
For the compound `O=C(O)c1cc(O)c2c(c1)C(=O)c1cccc(O)c1C2=O` [Rhein, rhein], the pKa in series [1] is 4.72. Also, the “Papp(A-B) as fold of Papp(B-A)” value with Caco-2 cell monolayer (0.025 mg/mL SKE) is 1.4 fold. For the same compound, the “Papp(A-B) as fold of Papp(B-A)” value in the series with Caco-2 cell monolayer (0.05 mg/mL SKE) worked out at 1.6 fold. The “ER (over all concentrations)” value with Caco-2 cell monolayer (in RAI, contents as in 0.025-0.1 mg/mL SKE) is given as “lower than 1.0”. Moreover, the “Cumulative transport mass (AP-BL)” value in the series with Caco-2 cell monolayer was “time- and concentration-dependent”. Moreover, in the series with Caco-2 cell monolayer (in SKE, 0.025-0.1 mg/mL), the “ER (over all concentrations)” value is “lower than 1.0”. Further, in series [2] (setting [4]), the efflux ratio at 0.05 mg/mL came to 0.76, the apical-to-basolateral permeability (Papp A→B) at 0.05 mg/mL was 35 ± 1.72 ×10⁻⁶ cm/s and the Papp B→A at 0.05 mg/mL was determined as 26.6 ± 1.03 ×10⁻⁶ cm/s. For the same compound, in series [2] (setting [5]), the efflux ratio at 0.1 mg/mL came out at 0.88, the Papp A→B at 0.1 mg/mL came to 34.2 ± 1.13 ×10⁻⁶ cm/s and the Papp B→A at 0.1 mg/mL was found to be 30.1 ± 1.37 ×10⁻⁶ cm/s. Also, in series [2] (in SKE), the efflux ratio at 0.025 mg/mL was 0.96, the Papp A→B at 0.025 mg/mL was found to be 27.4 ± 1.47 ×10⁻⁶ cm/s and the Papp B→A at 0.025 mg/mL stood at 21 ± 0.4 ×10⁻⁶ cm/s. In series [2] (in SKE, 0.05 mg/mL), the efflux ratio at 0.05 mg/mL worked out at 0.73, the Papp A→B at 0.05 mg/mL was found to be 28.02 ± 0.14 ×10⁻⁶ cm/s and the Papp B→A at 0.05 mg/mL was 20.5 ± 0.46 ×10⁻⁶ cm/s. Moreover, in series [2] (in SKE, 0.1 mg/mL), the efflux ratio at 0.1 mg/mL was found to be 0.64, the apparent permeability from apical to basolateral (Papp A→B) at 0.1 mg/mL was 31 ± 2.31 ×10⁻⁶ cm/s and the Papp B→A at 0.1 mg/mL was 19.8 ± 0.37 ×10⁻⁶ cm/s. Further, the “Peff in RAI compared with SKE” value in series [3] is recorded as “lower than that in SKE”.
